Data set [1] concerns snake venom phosphodiesterase. In words: Chemical stability in presence of snake venom phosphodiesterase assessed as half life. It is filed as physicochemical.
Data set [2] has as its system Mus musculus. Put plainly: Reduction in PTEN mRNA expression in BALB/c mouse liver at 12 mg/kg, ip administered as single dose measured 72 hrs post dose. It is filed as functional. An outline of the steps: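 Single ip injection at 12 or 60 mg/kg of phosphorothioate gapmer (14-base deoxy gap, two modified nucleotides per wing) against PTEN in Balb-c mice, n = 4/group. After sacrifice, liver PTEN mRNA reported as % down-regulation versus saline controls, and plasma ALT (IU/L) measured as the liver toxicity read-out.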

Data on four compounds can be found in ChEMBL document CHEMBL1629539, “Configuration of the 5'-methyl group modulates the biophysical and biological properties of locked nucleic acid (LNA) oligonucleotides” (J Med Chem, 2010).

As a reminder, the half-life is the time in which the quantity being followed falls by half.

Calls of active or inactive are those of the source. The rule behind the calls is not given here.

`Cc1cn([C@H]2C[C@H](OP(=O)(O)OC[C@H]3O[C@@H](n4cc(C)c(=O)[nH]c4=O)C[C@@H]3OP(=O)(O)OC[C@H]3O[C@@H](n4cc(C)c(=O)[nH]c4=O)C[C@@H]3OP(=O)(O)OC[C@H]3O[C@@H](n4cc(C)c(=O)[nH]c4=O)C[C@@H]3OP(=O)(O)OC[C@H]3O[C@@H](n4cc(C)c(=O)[nH]c4=O)C[C@@H]3OP(=O)(O)OC[C@H]3O[C@@H](n4cc(C)c(=O)[nH]c4=O)C[C@@H]3OP(=O)(O)OC[C@H]3O[C@@H](n4cc(C)c(=O)[nH]c4=O)C[C@@H]3OP(=O)(O)OC[C@H]3O[C@@H](n4cc(C)c(=O)[nH]c4=O)C[C@@H]3OP(=O)(O)OC[C@H]3O[C@@H](n4cc(C)c(=O)[nH]c4=O)C[C@@H]3OP(=O)(O)OC[C@H]3O[C@@H](n4cc(C)c(=O)[nH]c4=O)C[C@@H]3OP(=O)(O)OC[C@@]34CO[C@@H]([C@H](n5ccc(=O)[nH]c5=O)O3)[C@@H]4OP(=O)(O)O[C@H](C)[C@@]34CO[C@@H]([C@H](n5ccc(=O)[nH]c5=O)O3)[C@@H]4O)[C@@H](CO)O2)c(=O)[nH]c1=O`: the half-life in data set [1] is 210 min.

Take `Cc1cn([C@H]2C[C@H](OP(=O)(O)OC[C@H]3O[C@@H](n4cc(C)c(=O)[nH]c4=O)C[C@@H]3OP(=O)(O)OC[C@H]3O[C@@H](n4cc(C)c(=O)[nH]c4=O)C[C@@H]3OP(=O)(O)OC[C@H]3O[C@@H](n4cc(C)c(=O)[nH]c4=O)C[C@@H]3OP(=O)(O)OC[C@H]3O[C@@H](n4cc(C)c(=O)[nH]c4=O)C[C@@H]3OP(=O)(O)OC[C@H]3O[C@@H](n4cc(C)c(=O)[nH]c4=O)C[C@@H]3OP(=O)(O)OC[C@H]3O[C@@H](n4cc(C)c(=O)[nH]c4=O)C[C@@H]3OP(=O)(O)OC[C@H]3O[C@@H](n4cc(C)c(=O)[nH]c4=O)C[C@@H]3OP(=O)(O)OC[C@H]3O[C@@H](n4cc(C)c(=O)[nH]c4=O)C[C@@H]3OP(=O)(O)OC[C@H]3O[C@@H](n4cc(C)c(=O)[nH]c4=O)C[C@@H]3OP(=O)(O)OC[C@@]34CO[C@@H]([C@H](n5ccc(=O)[nH]c5=O)O3)[C@@H]4OP(=O)(O)O[C@@H](C)[C@@]34CO[C@@H]([C@H](n5ccc(=O)[nH]c5=O)O3)[C@@H]4O)[C@@H](CO)O2)c(=O)[nH]c1=O`: in data set [1], the half-life was 486 min.

As to `Cc1cn([C@@H]2O[C@@]3(COP(O)(=S)O[C@H]4[C@H]5OC[C@]4(COP(O)(=S)O[C@H]4[C@H]6OC[C@]4(COP(O)(=S)O[C@H]4[C@H]7OC[C@]4(COP(O)(=S)O[C@H]4[C@H]8OC[C@]4(COP(O)(=S)O[C@H]4[C@H]9OC[C@]4(COP(O)(=S)O[C@H]4[C@H]%10OC[C@]4(COP(O)(=S)O[C@H]4[C@H]%11OC[C@]4(COP(O)(=S)O[C@H]4[C@H]%12OC[C@]4(COP(O)(=S)O[C@H]4[C@H]%13OC[C@]4([C@H](C)O)O[C@H]%13n4ccc(N)nc4=O)O[C@H]%12n4ccc(=O)[nH]c4=O)O[C@H]%11n4cnc%11c(=O)[nH]c(N)nc%114)O[C@H]%10n4ccc(N)nc4=O)O[C@H]9n4cc(C)c(=O)[nH]c4=O)O[C@H]8n4cnc8ncnc(N)c84)O[C@H]7[n+]4c[nH]c7nc(N)[nH]c(=O)c74)O[C@H]6n4ccc(N)nc4=O)O[C@H]5n4ccc(N)nc4=O)CO[C@@H]2[C@@H]3OP(O)(=S)OC[C@@]23CO[C@@H]([C@H](n4ccc(N)nc4=O)O2)[C@@H]3OP(O)(=S)OC[C@@]23CO[C@@H]([C@H](n4cc(C)c(=O)[nH]c4=O)O2)[C@@H]3OP(O)(=S)OC[C@@]23CO[C@@H]([C@H]([n+]4c[nH]c5nc(N)[nH]c(=O)c54)O2)[C@@H]3OP(O)(=S)OC[C@@]23CO[C@@H]([C@H]([n+]4c[nH]c5nc(N)[nH]c(=O)c54)O2)[C@@H]3OP(O)(=S)OC[C@@]23CO[C@@H]([C@H](n4cnc5ncnc(N)c54)O2)[C@@H]3OP(O)(=S)OC[C@@]23CO[C@@H]([C@H](n4cc(C)c(=O)[nH]c4=O)O2)[C@@H]3OP(O)(=S)OC[C@@]23CO[C@@H]([C@H](n4ccc(=O)[nH]c4=O)O2)[C@@H]3OP(O)(=S)OC[C@@]23CO[C@@H]([C@H](n4ccc(=O)[nH]c4=O)O2)[C@@H]3O)c(=O)[nH]c1=O` (some centres undefined), the inhibition entry in data set [2] was “Active”.

On to `Cc1cn([C@H]2CC(OP(=O)(O)OC[C@H]3O[C@@H](n4cc(C)c(=O)[nH]c4=O)C[C@@H]3OP(=O)(O)OC[C@H]3O[C@@H](n4cc(C)c(=O)[nH]c4=O)C[C@@H]3OP(=O)(O)OC[C@H]3O[C@@H](n4cc(C)c(=O)[nH]c4=O)C[C@@H]3OP(=O)(O)OC[C@H]3O[C@@H](n4cc(C)c(=O)[nH]c4=O)C[C@@H]3OP(=O)(O)OC[C@H]3O[C@@H](n4cc(C)c(=O)[nH]c4=O)C[C@@H]3OP(=O)(O)OC[C@H]3O[C@@H](n4cc(C)c(=O)[nH]c4=O)C[C@@H]3OP(=O)(O)OC[C@H]3O[C@@H](n4cc(C)c(=O)[nH]c4=O)C[C@@H]3OP(=O)(O)OC[C@H]3O[C@@H](n4cc(C)c(=O)[nH]c4=O)C[C@@H]3OP(=O)(O)OC[C@H]3O[C@@H](n4cc(C)c(=O)[nH]c4=O)C[C@@H]3OP(=O)(O)OC[C@@]34CO[C@@H]([C@H](n5ccc(=O)[nH]c5=O)O3)[C@@H]4OP(=O)(O)OC[C@@]34CO[C@@H]([C@H](n5ccc(=O)[nH]c5=O)O3)[C@@H]4O)[C@@H](CO)O2)c(=O)[nH]c1=O` (some centres undefined), for which the half-life in data set [1] is 2.6 min.
